Activity calls are given as the source filed them. The rule behind the calls is not given here.
Tests used:
[1] = Vasoconstriction of human coronary artery; format: functional, tissue-based
Rattus norvegicus [2] = assay: Toxicity in Sprague-Dawley rat assessed as nasal irritation at 175 mg/mL administered intranasally for 7 days; format: organism-based; conditions: in vivo, inhaled_or_intranasal, 168 h
Method in brief: (§1)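 Seven-day rat intranasal irritancy study. Dosing at 75 or 175 mg/mL, 12.5 µL/nostril in succinate buffer, giving total doses of 1.875 mg and 4.375 mg. Nasal cavity and respiratory epithelium were examined histologically.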

Rattus norvegicus [3] = assay: Toxicity in Sprague-Dawley rat assessed as nasal irritation at 75 mg/mL administered intranasally for 7 days; format: organism-based; conditions: in vivo, inhaled_or_intranasal, 168 h; method in brief: as §1
[4] = target: T1, Calcitonin gene-related peptide type 1 receptor (Homo sapiens, UniProt O60894+Q16602); assay: Antagonist activity at human CGRP receptor
Homo sapiens [5] = species on record: Homo sapiens; assay: Selectivity ratio for human CGRP receptor over human calcitonin receptor
Homo sapiens [6] = species on record: Homo sapiens; assay: Selectivity ratio for human CGRP receptor over adrenomedullin receptor-1 (unknown origin)
Callithrix jacchus [7] = assay: Inhibition of human alphaCGRP-induced increase in facial blood flow in marmoset at 0.03 mg/kg, sc administered 30 mins after human alphaCGRP-challenge measured 105 mins post-dose by laser Doppler flowmetric analysis relative to control; format: functional; conditions: route subcutaneous
Method in brief: (§2)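 Anesthetized marmosets received four IV hαCGRP challenges (10 μg/kg) at 45 min intervals (-30, 15, 60, 105 min) to raise facial blood flow, monitored by laser Doppler. Antagonist given SC at 0 min. The first challenge is the pre-dose vehicle baseline, and inhibition at each post-dose challenge is expressed against it.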

Rattus norvegicus [8] = assay: Toxicity in Sprague-Dawley rat assessed as lesions in respiratory epithelium at => 75 mg/mL administered intranasally for 7 days; format: organism-based; conditions: in vivo, inhaled_or_intranasal, 168 h; method in brief: as §1
[9] = Plasma concentration in intranasally dosed New Zealand White rabbit after 5 mins; format: ADME, organism-based, Oryctolagus cuniculus; conditions: inhaled or intranasal
Method in brief: (§3)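 Intranasal dosing in rabbit with 10 to 100 mg/mL dosing solutions, then plasma sampling from 5 min to 24 h. Reported values are Cmax, Tmax, and absolute bioavailability for each dosing-solution concentration.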

Callithrix jacchus [10] = assay: Inhibition of human alphaCGRP-induced increase in facial blood flow in marmoset at 0.03 mg/kg, sc administered 30 mins after human alphaCGRP-challenge measured 60 mins post-dose by laser Doppler flowmetric analysis relative to control; format: functional; conditions: route subcutaneous; method in brief: as §2
[11] = Oral bioavailability in cynomolgus monkey; format: ADME, organism-based, Macaca fascicularis; conditions: in vivo
Rattus norvegicus [12] = assay: Toxicity in Sprague-Dawley rat assessed as inflammation of olfactory epithelium at 175 mg/mL administered intranasally for 7 days; format: organism-based; conditions: in vivo, inhaled_or_intranasal, 168 h; method in brief: as §1
Cytochrome P450 2C9 = Cytochrome P450 2C9 (Homo sapiens, UniProt P11712); assay: Inhibition of CYP2C9 (unknown origin) expressed in baculovirus-infected insect cell microsomes assessed as 7-methoxy-4-trifluoromethylcoumarin conversion to 7-hydroxy-4-trifluoromethylcoumarin after 45 mins by fluorescence assay; format: ADME, Microsome
[13] = Plasma concentration in marmoset at 0.03 mg/kg, sc measured 15 to 105 mins post-dose; format: ADME, organism-based, Callithrix jacchus; parameters: dose 0.03 mg/kg, route subcutaneous; conditions: in vivo
Method in brief: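 Total plasma levels were measured in anesthetized marmosets given the antagonist SC at 0 min, sampled over the 15–105 min post-dose period. The animals also received repeated IV hαCGRP (10 μg/kg) challenges for the facial blood flow model.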

Rattus norvegicus [14] = assay: Toxicity in Sprague-Dawley rat assessed as lesions in nasal olfactory epithelium at => 75 mg/mL administered intranasally for 7 days; format: organism-based; conditions: in vivo, inhaled_or_intranasal, 168 h; method in brief: as §1
[15] = Permeability of the compound by PAMPA; format: ADME
Cytochrome P450 2C19 = Cytochrome P450 2C19 (Homo sapiens, UniProt P33261); assay: Inhibition of CYP2C19 (unknown origin) expressed in baculovirus-infected insect cell microsomes assessed as 3-cyano-7-ethoxycoumarin conversion to 7-hydroxy-3-cyanocoumarin after 45 mins by fluorescence assay; format: ADME, Microsome
Rattus norvegicus [16] = assay: Toxicity in Sprague-Dawley rat assessed as erosion of olfactory epithelium at 175 mg/mL administered intranasally for 7 days; format: organism-based; conditions: in vivo, inhaled_or_intranasal, 168 h; method in brief: as §1
[17] = Permeability from basolateral to apical side of human Caco2 cells; format: ADME, cell-based; conditions: Caco-2, read-out: permeability
[18] = Oral bioavailability in intranasally dosed New Zealand White rabbit at 100 mg/mL; format: ADME, organism-based, Oryctolagus cuniculus; conditions: in vivo, other: intranasal; method in brief: as §3
[19] = Fraction unbound in human plasma; format: ADME, cell-free
[20] = target: T1, Calcitonin gene-related peptide type 1 receptor; assay: (§4) Displacement of [125I]-CGRP from CGRP receptor in human SK-N-MC cell membranes after 2 hrs by scintillation counting analysis
[21] = target: Calcitonin gene-related peptide type 1 receptor (Homo sapiens) (UniProt Q16602); assay: as §4
[22] = target: Calcitonin gene-related peptide type 1 receptor (Homo sapiens) (UniProt Q16602); assay: Antagonist activity at CGRP receptor in human SK-N-MC cell membranes assessed as inhibition of CGRP-stimulated cAMP production; format: functional, cell-based
Rattus norvegicus [23] = assay: Toxicity in Sprague-Dawley rat assessed as ulceration of olfactory epithelium at 175 mg/mL administered intranasally for 7 days; format: organism-based; conditions: in vivo, inhaled_or_intranasal, 168 h; method in brief: as §1
[24] = Tmax in intranasally dosed New Zealand White rabbit; format: ADME, organism-based, Oryctolagus cuniculus; conditions: in vivo, inhaled or intranasal; method in brief: as §3
Homo sapiens [25] = species on record: Homo sapiens; assay: Selectivity ratio for human CGRP receptor over amylin receptor-1 (unknown origin)
[26] = Reversal of CGRP-induced dilation of human intracranial arterial rings; format: functional
Method in brief: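 Ex vivo reversal protocol: vessels fully dilated with CGRP, then cumulative addition of antagonist in a 3-point concentration-response. EC50 (concentration giving 50% reversal) estimated by best fit, n = 4 vessels per compound.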

Rattus norvegicus [27] = assay: Toxicity in Sprague-Dawley rat assessed as neutrophilic inflammation of respiratory epithelium at 175 mg/mL administered intranasally for 7 days; format: organism-based; conditions: in vivo, inhaled_or_intranasal, 168 h; method in brief: as §1
Cytochrome P450 1A2 = target: T2, Cytochrome P450 1A2 (Homo sapiens, UniProt P05177); assay: Inhibition of CYP1A2 (unknown origin) expressed in baculovirus-infected insect cell microsomes assessed as 3-cyano-7-ethoxycoumarin conversion to 7-hydroxy-3-cyanocoumarin after 45 mins by fluorescence assay; format: ADME, Microsome
T2 sequence (P05177 whole entry): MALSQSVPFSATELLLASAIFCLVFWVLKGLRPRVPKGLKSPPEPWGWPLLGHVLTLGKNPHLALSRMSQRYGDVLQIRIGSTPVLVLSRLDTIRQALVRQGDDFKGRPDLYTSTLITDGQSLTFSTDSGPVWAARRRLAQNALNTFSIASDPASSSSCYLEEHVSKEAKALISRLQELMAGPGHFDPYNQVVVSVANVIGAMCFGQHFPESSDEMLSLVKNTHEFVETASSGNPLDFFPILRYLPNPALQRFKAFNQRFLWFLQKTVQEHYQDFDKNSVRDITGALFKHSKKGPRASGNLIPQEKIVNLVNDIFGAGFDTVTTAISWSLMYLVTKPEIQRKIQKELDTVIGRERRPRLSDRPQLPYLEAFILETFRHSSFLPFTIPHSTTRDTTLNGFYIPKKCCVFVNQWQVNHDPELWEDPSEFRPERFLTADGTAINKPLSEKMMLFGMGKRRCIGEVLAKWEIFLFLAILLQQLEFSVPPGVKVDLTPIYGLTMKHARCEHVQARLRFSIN

Cytochrome P450 3A4 [28] = target: T3, Cytochrome P450 3A4 (Homo sapiens, UniProt P08684); assay: Inhibition of CYP3A4 (unknown origin) expressed in baculovirus-infected insect cell microsomes assessed as 7-benzyloxy-4-trifluoromethylcoumarin conversion to 7-hydroxy-4-trifluoromethylcoumarin after 20 mins by fluorescence assay; format: ADME, Microsome
Cytochrome P450 2D6 = Cytochrome P450 2D6 (Homo sapiens, UniProt P10635); assay: Inhibition of CYP2D6 (unknown origin) expressed in baculovirus-infected insect cell microsomes assessed as 3-[2-(N,N-diethyl-N-methylamino)ethyl]-7-methoxy-4-methylcoumarin conversion to 3-[2-(N,N-diethylamino)ethyl]-7-hydroxy-4-methylcoumarin after 45 mins by fluorescence assay; format: ADME, Microsome
[29] = Subcutaneous bioavailability in sc dosed Sprague-Dawley rat; conditions: in vivo
Homo sapiens [30] = species on record: Homo sapiens; assay: Selectivity ratio for human CGRP receptor over amylin receptor-3 (unknown origin)
[31] = Chemical degradation in succinate buffer at 40 mg/mL after 3 months at pH 6
[32] = Vasoconstriction of human coronary artery up to 10 uM; format: functional, tissue-based
[33] = Toxicity in sc dosed Sprague-Dawley rat after 10 days; format: organism-based; conditions: in vivo
Method in brief: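 Rats were dosed subcutaneously once daily for 10 days at 0.3, 3, 10 and 30 mg/kg/day and assessed for tolerability and signs of systemic toxicity.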

[34] = Reversal of CGRP-induced dilation of human intracranial arterial rings assessed as rightward shift of concentration-response curve after 30 mins by Schild plot analysis; format: functional; conditions: 0.5 h
[35] = Permeability from apical to basolateral side of human Caco2 cells; format: ADME, cell-based; conditions: Caco-2, read-out: permeability
[36] = Cmax in intranasally dosed New Zealand White rabbit; format: ADME, organism-based, Oryctolagus cuniculus; parameters: route nasal; conditions: in vivo, inhaled or intranasal; method in brief: as §3
hERG [37] = target: T4, hERG (Homo sapiens, UniProt Q12809); assay: Inhibition of human ERG at 30 uM relative to control
Homo sapiens [38] = species on record: Homo sapiens; assay: Selectivity ratio for human CGRP receptor over adrenomedullin receptor-2 (unknown origin)
Callithrix jacchus [39] = assay: Inhibition of human alphaCGRP-induced increase in facial blood flow in marmoset at 0.03 mg/kg, sc administered 30 mins after human alphaCGRP-challenge measured 15 mins post-dose by laser Doppler flowmetric analysis relative to control; format: functional; conditions: route subcutaneous; method in brief: as §2
[40] = Oral bioavailability in mouse; format: ADME, organism-based; conditions: in vivo
[41] = Aqueous solubility of the compound; format: physicochemical; conditions: buffer
Method in brief: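 Aqueous solubility of crystalline material, determined at pH 8.5 and at lower pH.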

Cytochrome P450 3A4 [42] = target: T3, Cytochrome P450 3A4; assay: Inhibition of CYP3A4 (unknown origin) expressed in baculovirus-infected insect cell microsomes assessed as benzoylresorufin conversion to resorufin metabolites after 45 mins by fluorescence assay; format: ADME, Microsome
[43] = Oral bioavailability in intranasally dosed New Zealand White rabbit at 10 mg/mL; format: ADME, organism-based, Oryctolagus cuniculus; conditions: in vivo, other: intranasal; method in brief: as §3
hERG [44] = target: T4, hERG; assay: Inhibition of human ERG at 10 uM relative to control
Rattus norvegicus [45] = assay: Toxicity in Sprague-Dawley rat assessed as single cell necrosis of respiratory epithelium at 175 mg/mL administered intranasally for 7 days; format: organism-based; conditions: in vivo, inhaled_or_intranasal, 168 h; method in brief: as §1

Calcitonin gene-related peptide type 1 receptor (Homo sapiens), sequence (Q16602 whole entry): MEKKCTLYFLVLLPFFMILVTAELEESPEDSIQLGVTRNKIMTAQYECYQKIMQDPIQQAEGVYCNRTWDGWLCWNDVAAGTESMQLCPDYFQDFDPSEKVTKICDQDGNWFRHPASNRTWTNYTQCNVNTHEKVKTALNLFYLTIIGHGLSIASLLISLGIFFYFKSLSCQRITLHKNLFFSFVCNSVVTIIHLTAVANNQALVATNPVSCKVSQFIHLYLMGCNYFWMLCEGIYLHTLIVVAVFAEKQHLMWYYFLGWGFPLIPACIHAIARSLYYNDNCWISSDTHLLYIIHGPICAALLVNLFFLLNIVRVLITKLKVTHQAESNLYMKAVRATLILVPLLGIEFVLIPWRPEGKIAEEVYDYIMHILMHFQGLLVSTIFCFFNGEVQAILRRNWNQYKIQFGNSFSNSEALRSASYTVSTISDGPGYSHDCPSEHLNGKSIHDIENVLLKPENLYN
T1 sequence (Q16602 whole entry, one chain of several): as the sequence (Q16602 whole entry) above
T4 sequence (Q12809 whole entry): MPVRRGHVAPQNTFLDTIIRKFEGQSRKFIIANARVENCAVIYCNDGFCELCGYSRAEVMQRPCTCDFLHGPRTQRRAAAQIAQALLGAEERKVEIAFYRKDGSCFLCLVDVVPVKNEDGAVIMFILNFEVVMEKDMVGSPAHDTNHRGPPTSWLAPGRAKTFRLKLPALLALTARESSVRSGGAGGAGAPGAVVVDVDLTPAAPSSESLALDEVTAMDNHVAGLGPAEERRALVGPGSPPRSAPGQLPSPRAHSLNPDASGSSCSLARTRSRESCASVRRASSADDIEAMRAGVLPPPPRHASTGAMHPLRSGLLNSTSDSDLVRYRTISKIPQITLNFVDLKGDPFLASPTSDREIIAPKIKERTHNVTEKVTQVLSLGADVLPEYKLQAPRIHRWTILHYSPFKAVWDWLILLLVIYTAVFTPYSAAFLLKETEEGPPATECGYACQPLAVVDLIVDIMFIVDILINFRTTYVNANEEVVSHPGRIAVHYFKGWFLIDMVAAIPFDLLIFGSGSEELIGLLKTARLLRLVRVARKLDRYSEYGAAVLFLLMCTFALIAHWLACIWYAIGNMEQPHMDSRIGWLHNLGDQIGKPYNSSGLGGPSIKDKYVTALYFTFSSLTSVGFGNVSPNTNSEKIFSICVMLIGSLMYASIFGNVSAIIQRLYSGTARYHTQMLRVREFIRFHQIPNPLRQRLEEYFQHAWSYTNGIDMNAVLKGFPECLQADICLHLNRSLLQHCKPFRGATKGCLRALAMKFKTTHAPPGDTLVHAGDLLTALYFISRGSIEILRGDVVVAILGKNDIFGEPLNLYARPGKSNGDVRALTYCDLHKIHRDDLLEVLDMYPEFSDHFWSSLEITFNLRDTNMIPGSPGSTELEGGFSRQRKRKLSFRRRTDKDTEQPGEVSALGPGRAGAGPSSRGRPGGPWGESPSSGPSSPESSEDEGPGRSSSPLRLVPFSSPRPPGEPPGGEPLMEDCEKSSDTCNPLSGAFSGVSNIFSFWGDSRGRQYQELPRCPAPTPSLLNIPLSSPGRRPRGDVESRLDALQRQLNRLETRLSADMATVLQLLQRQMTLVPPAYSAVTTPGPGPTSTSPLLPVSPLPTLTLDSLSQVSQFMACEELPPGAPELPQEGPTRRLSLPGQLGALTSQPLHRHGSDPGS
T3 sequence (P08684 whole entry): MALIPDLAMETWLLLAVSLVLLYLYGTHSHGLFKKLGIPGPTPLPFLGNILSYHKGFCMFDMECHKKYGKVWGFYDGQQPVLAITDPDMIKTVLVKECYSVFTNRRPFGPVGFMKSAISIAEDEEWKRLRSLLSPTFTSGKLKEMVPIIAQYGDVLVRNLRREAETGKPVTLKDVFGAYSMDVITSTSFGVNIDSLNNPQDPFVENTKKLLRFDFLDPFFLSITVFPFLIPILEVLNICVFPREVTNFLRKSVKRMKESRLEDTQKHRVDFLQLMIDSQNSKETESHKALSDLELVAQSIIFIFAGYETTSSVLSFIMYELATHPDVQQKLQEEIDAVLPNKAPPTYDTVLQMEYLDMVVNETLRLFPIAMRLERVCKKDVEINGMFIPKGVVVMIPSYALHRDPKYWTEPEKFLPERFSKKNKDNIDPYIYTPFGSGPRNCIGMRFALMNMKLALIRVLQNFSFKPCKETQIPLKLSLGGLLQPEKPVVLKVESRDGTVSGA
Cytochrome P450 2C9, sequence (P11712 whole entry): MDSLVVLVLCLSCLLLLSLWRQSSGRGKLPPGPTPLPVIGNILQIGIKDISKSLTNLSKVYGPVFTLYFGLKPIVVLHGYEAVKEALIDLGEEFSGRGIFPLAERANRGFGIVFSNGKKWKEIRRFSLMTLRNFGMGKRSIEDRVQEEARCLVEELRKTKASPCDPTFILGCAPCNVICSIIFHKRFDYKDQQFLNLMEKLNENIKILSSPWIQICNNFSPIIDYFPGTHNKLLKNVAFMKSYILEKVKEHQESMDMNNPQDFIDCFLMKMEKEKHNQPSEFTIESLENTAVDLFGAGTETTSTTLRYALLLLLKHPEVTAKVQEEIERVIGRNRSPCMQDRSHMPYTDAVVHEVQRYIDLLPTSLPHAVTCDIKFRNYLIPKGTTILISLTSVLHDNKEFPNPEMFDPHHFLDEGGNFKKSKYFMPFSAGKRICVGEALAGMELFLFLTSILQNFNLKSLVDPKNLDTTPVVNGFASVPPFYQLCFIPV
Cytochrome P450 2D6, sequence (P10635 whole entry): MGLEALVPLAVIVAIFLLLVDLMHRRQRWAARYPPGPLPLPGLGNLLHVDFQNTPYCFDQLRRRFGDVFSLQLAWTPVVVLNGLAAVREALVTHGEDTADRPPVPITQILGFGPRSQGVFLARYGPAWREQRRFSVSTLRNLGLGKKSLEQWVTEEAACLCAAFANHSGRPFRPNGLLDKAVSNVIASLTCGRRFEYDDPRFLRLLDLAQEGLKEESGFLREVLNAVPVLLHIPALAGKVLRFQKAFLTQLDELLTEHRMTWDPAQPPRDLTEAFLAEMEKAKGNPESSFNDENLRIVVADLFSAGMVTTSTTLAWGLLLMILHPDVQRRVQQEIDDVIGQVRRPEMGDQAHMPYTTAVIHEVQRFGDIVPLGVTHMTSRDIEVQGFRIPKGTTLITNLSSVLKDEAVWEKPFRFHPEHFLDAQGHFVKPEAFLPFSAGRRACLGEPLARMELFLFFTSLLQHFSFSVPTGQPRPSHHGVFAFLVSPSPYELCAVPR
Cytochrome P450 2C19, sequence (P33261 whole entry): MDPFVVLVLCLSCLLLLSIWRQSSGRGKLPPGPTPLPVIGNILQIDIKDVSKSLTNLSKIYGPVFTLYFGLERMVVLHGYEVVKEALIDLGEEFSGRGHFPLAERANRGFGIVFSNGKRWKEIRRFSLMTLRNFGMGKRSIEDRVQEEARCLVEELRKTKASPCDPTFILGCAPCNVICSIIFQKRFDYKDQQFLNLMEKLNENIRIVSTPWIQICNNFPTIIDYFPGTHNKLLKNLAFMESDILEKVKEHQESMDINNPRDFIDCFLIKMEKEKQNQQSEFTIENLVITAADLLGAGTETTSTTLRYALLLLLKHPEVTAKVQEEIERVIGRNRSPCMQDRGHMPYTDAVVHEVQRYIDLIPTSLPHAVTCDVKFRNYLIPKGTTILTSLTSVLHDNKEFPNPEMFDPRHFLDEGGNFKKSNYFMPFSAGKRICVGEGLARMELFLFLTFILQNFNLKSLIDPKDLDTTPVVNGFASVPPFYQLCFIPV

CNS(=O)(=O)Cc1ccc2[nH]cc(CCN(C)C)c2c1
Activity [1]: Dose-dependent effect
EC50 [1]: 280 nM

Cc1cc(C[C@@H](NC(=O)N2CCC(N3Cc4cccc(F)c4NC3=O)CC2)C(=O)N2CCC(N3CCCCC3)CC2)cc2cn[nH]c12
Activity (Rattus norvegicus [2]): Toxic
Activity (Rattus norvegicus [3]): Toxic

O=C(CN1C(=O)C2(CCCC2)NC[C@H]1c1cc(F)cc(F)c1)Nc1ccc2c(c1)C[C@@]1(C2)C(=O)Nc2ncccc21 [MK3207]
Ki [4]: 0.021 nM

Cc1cc(C[C@@H](NC(=O)N2CCC(c3cc4ccccc4[nH]c3=O)CC2)C(=O)N2CCN(C3CCN(C)CC3)CC2)cc2cn[nH]c12 [ZAVEGEPANT]
Selectivity ratio (Homo sapiens [5]): > 10000
Selectivity ratio (Homo sapiens [6]): > 10000
inhibition in vivo at 0.03 mg/kg (Callithrix jacchus [7]): 70%
Activity (Rattus norvegicus [8]): Toxic
concentration at 5 min [9]: > 10 nM
inhibition in vivo at 0.03 mg/kg (Callithrix jacchus [10]): 80%
bioavailability [11]: 0.3%
Activity (Rattus norvegicus [12]): Toxic
IC50 (Cytochrome P450 2C9): > 40000 nM
concentration [13]: 25 nM
Activity (Rattus norvegicus [14]): Toxic
permeability [15]: impermeable
Activity (Rattus norvegicus [2]): Non-toxic
IC50 (Cytochrome P450 2C19): > 40000 nM
Activity (Rattus norvegicus [16]): Toxic
Papp B→A [17]: 1.6 ×10⁻⁶ cm/s
bioavailability [18]: 30%
fraction unbound [19]: 0.37
Ki [20]: 0.023 nM
inhibition [21]: Dose-dependent effect
Kb [22]: 0.022 nM
Activity (Rattus norvegicus [23]): Toxic
Tmax [24]: 15 min
Selectivity ratio (Homo sapiens [25]): > 10000
EC50 [26]: 0.88 nM
Activity (Rattus norvegicus [27]): Toxic
IC50 (Cytochrome P450 1A2): > 40000 nM
IC50 (Cytochrome P450 3A4 [28]): > 40000 nM
IC50 (Cytochrome P450 2D6): > 40000 nM
Activity (Rattus norvegicus [3]): Non-toxic
bioavailability [29]: 82%
Selectivity ratio (Homo sapiens [30]): > 10000
Degradation % at 2191.5 h, 40 mg/mL [31]: 0.3%
Activity [32]: inactive
MTD at 240 h [33]: 30 mg/kg/day
Kb [34]: 0.091 nM
Papp A→B [35]: 1.6 ×10⁻⁶ cm/s
Cmax [36]: 120 nM
inhibition at 30 µM (hERG [37]): 22%
Selectivity ratio (Homo sapiens [38]): > 10000
inhibition in vivo at 0.03 mg/kg (Callithrix jacchus [39]): 48%
bioavailability [40]: 1.4%
solubility [41]: > 300 mg/mL
IC50 (Cytochrome P450 3A4 [42]): 24000 nM
bioavailability [43]: 13%
inhibition at 10 µM (hERG [44]): 9.5%
Activity (Rattus norvegicus [45]): Toxic
